{
  "source": "ChEMBL document CHEMBL1649438",
  "about": "“Activities of ceftobiprole and other cephalosporins against extracellular and intracellular (THP-1 macrophages and keratinocytes) forms of methicillin-susceptible and methicillin-resistant Staphylococcus aureus” (Antimicrob Agents Chemother, 2009)",
  "key": {"Staphylococcus aureus [1]": {"test_system": "Staphylococcus aureus", "assay": "Antimicrobial activity against Panton-valentine leucocidin-positive community-acquired methicillin-resistant Staphylococcus aureus N4042228 infected in human THP-1 cells assessed as bacterial count per mg of cell protein at low extracellular compound concentration after 24 hrs", "assay_type": "functional", "outline": "(§1)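 THP-1 human macrophages infected with S. aureus (postphagocytosis inoculum 1.5 × 10^6 to 3.0 × 10^6 CFU/mg cell protein), then incubated 24 h with increasing extracellular antibiotic concentrations. Change in log10 CFU/mg cell protein from the postphagocytosis inoculum, n = 3. Hill function fitted on log-transformed data. Low-concentration value (E0) and high-concentration value (Emax) are extrapolated. Where a pH is given, concentrations are expressed as multiples of the broth MIC at that pH.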"}, "Staphylococcus aureus [2]": {"test_system": "Staphylococcus aureus", "assay": "Bacteriostatic activity against Panton-valentine leucocidin-positive community-acquired methicillin-resistant Staphylococcus aureus N4090440 infected in human THP-1 cells assessed as change in bacterial count after 24 hrs at pH 5.5", "assay_type": "functional", "outline": "(§2)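 THP-1 macrophages infected as described previously, with a postphagocytosis inoculum of 1.5 × 10⁶ to 3.0 × 10⁶ CFU/mg cell protein. Cells were exposed 24 h to increasing extracellular antibiotic concentrations. Response is the change in log10 CFU/mg protein from the inoculum (n = 3), fitted to a Hill function. E0 and Emax were extrapolated to infinitely low and high concentrations. EC50 and static concentration (graphical interpolation) are expressed as multiples of the broth MIC at pH 5.5 or 7.4.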"}, "Staphylococcus aureus [3]": {"test_system": "Staphylococcus aureus", "assay": "Antimicrobial activity against Panton-valentine leucocidin-positive community-acquired methicillin-resistant Staphylococcus aureus STA 228 infected in human THP-1 cells assessed as bacterial count per mg of cell protein at high extracellular compound concentration after 24 hrs at pH 5.5", "assay_type": "functional", "outline": "as §1"}, "Staphylococcus aureus [4]": {"test_system": "Staphylococcus aureus", "assay": "Bacteriostatic activity against methicillin-susceptible Staphylococcus aureus […] infected in human THP-1 cells assessed as change in bacterial count after 24 hrs at pH 7.4", "assay_type": "functional", "outline": "(§3)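 Human THP-1 macrophage-like cells were infected with S. aureus to a postphagocytosis inoculum of 1.5 × 10^6 to 3.0 × 10^6 CFU/mg cell protein. Cells were then exposed 24 h to increasing extracellular antibiotic concentrations. Response was the log10 CFU change per mg protein from the postphagocytosis inoculum, n = 3. A Hill function was fitted on log-transformed axes. E0 and Emax were extrapolated to infinitely low and high concentrations. Cs was read by graphical interpolation. Concentrations were expressed as multiples of the broth MIC at pH 5.5 or pH 7.4.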"}, "Staphylococcus aureus [5]": {"test_system": "Staphylococcus aureus", "assay": "Bacteriostatic activity against hospital-acquired vancomycin-intermediate Staphylococcus aureus NRS126 infected in human THP-1 cells assessed as change in bacterial count after 24 hrs at pH 5.5", "assay_type": "functional"}, "Staphylococcus aureus [6]": {"test_system": "Staphylococcus aureus", "assay": "Antimicrobial activity against Panton-valentine leucocidin-positive community-acquired methicillin-resistant Staphylococcus aureus NRS192 infected in human THP-1 cells assessed as bacterial count per mg of cell protein at high extracellular compound concentration after 24 hrs at pH 5.5", "assay_type": "functional", "outline": "as §1"}, "Staphylococcus aureus [7]": {"test_system": "Staphylococcus aureus", "assay": "Antimicrobial activity against methicillin-susceptible Staphylococcus aureus ATCC 11632 infected in human THP-1 cells assessed as change in bacterial count after 24 hrs at pH 5.5", "assay_type": "functional, organism-based", "conditions": "ATCC 11632, THP-1, 24 h", "outline": "as §2"}, "Staphylococcus aureus [8]": {"test_system": "Staphylococcus aureus", "assay": "Bacteriostatic activity against methicillin-susceptible Staphylococcus aureus ATCC 11632 infected in human THP-1 cells assessed as change in bacterial count after 24 hrs at pH 5.5", "assay_type": "functional", "outline": "as §3"}, "Staphylococcus aureus [9]": {"test_system": "Staphylococcus aureus", "assay": "Antimicrobial activity against hospital-acquired methicillin-resistant Staphylococcus aureus ATCC 33592 infected in human THP-1 cells assessed as change in bacterial count after 24 hrs at pH 5.5", "assay_type": "functional, organism-based", "conditions": "ATCC 33592, THP-1, 24 h", "outline": "as §2"}, "Staphylococcus aureus [10]": {"test_system": "Staphylococcus aureus", "assay": "Ratio of MIC for hospital-acquired methicillin-resistant Staphylococcus aureus ATCC 33591 by microdilution method at pH 7.4 to ratio of MIC for hospital-acquired methicillin-resistant Staphylococcus aureus ATCC 33591 by microdilution method at pH 5.5", "assay_type": "functional", "outline": "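MICs were determined by broth microdilution at pH 7.4 and pH 5.5. Broth was adjusted before inoculation, and pH was confirmed maintained (±0.1 unit) at the end.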"}, "Staphylococcus aureus [11]": {"test_system": "Staphylococcus aureus", "assay": "Antimicrobial activity against methicillin-susceptible Staphylococcus aureus ATCC 25923 infected in human keratinocytes assessed as change in bacterial count after 24 hrs", "assay_type": "functional, organism-based", "conditions": "ATCC 25923, 24 h", "outline": "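Primary human skin keratinocytes were grown in defined keratinocyte serum-free medium and infected with S. aureus to 1.5 × 10^6 to 3.0 × 10^6 CFU/mg cell protein. Cells were exposed 24 h to increasing extracellular concentrations. Response was the log10 CFU change from the postphagocytosis inoculum, fitted by a Hill equation with slope 1. Cs is the concentration giving CFU equal to the original inoculum, found by graphical interpolation.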"}, "MecA [12]": {"target": "T1, MecA (Staphylococcus aureus, UniProt Q7DHH4)", "T1 sequence (Q7DHH4 whole entry)": "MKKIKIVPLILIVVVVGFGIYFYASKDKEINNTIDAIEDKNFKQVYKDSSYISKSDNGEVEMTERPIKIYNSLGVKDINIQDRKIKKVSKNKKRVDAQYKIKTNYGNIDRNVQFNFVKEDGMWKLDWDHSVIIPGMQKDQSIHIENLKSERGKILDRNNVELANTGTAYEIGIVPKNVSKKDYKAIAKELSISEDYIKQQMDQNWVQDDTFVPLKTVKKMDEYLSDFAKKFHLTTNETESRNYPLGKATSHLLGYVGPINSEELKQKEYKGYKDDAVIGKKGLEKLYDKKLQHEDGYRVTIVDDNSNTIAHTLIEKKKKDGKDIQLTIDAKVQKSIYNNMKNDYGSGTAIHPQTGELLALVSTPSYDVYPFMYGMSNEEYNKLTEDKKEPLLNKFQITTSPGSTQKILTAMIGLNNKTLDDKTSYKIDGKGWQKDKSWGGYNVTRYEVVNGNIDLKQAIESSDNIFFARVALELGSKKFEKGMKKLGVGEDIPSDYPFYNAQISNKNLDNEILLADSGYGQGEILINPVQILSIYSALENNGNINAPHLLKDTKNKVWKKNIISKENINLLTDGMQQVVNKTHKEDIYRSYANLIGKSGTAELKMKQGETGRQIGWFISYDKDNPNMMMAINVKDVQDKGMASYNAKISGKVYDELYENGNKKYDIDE", "assay": "Binding affinity to Staphylococcus aureus ATCC […] PBP2a by Western blotting at pH 5.5 in presence of 100 uM Bocillin FL", "outline": "(§4)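 Soluble truncated PBP 2a (ΔM1-Y23) was expressed in E. coli Rosetta 2(DE3) and purified. It was preincubated 25 min at 37°C with increasing cephalosporin concentrations, then 100 μM Bocillin FL was added for 25 min at 37°C at pH 5.5 or 7.4. Samples were run on SDS-PAGE and blotted with anti-bodipy antibody plus HRP secondary. Bands were detected by chemiluminescence and quantified by densitometry.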"}, "MecA [13]": {"target": "T1, MecA", "assay": "Binding affinity to Staphylococcus aureus ATCC […] PBP2a by Western blotting at pH 7.4 in presence of 100 uM Bocillin FL", "outline": "as §4"}, "Staphylococcus aureus [14]": {"test_system": "Staphylococcus aureus", "assay": "Antimicrobial activity against methicillin-susceptible Staphylococcus aureus ATCC 11632 infected in human THP-1 cells assessed as bacterial count per mg of cell protein at high extracellular compound concentration after 24 hrs", "assay_type": "functional", "outline": "as §2"}},
  "data": [
    {"compound": "Nc1nc(/C(=N/O)C(=O)N[C@@H]2C(=O)N3C(C(=O)O)=C(/C=C4\\CCN([C@@H]5CCNC5)C4=O)CS[C@H]23)ns1", "note": "[CEFTOBIPROLE]", "values": [
      {"measurement": "log10cfu", "setting": "Staphylococcus aureus [1]", "result": 3.45},
      {"measurement": "Activity", "setting": "Staphylococcus aureus [2]", "result": 1.45, "unit": "× MIC"},
      {"measurement": "log10cfu", "setting": "Staphylococcus aureus [3]", "result": -1.02},
      {"measurement": "Activity", "setting": "Staphylococcus aureus [4]", "result": 0.6, "unit": "× MIC"},
      {"measurement": "Activity", "setting": "Staphylococcus aureus [5]", "result": "1.97 multiples of MIC"},
      {"measurement": "log10cfu", "setting": "Staphylococcus aureus [6]", "result": -1.02},
      {"measurement": "EC50", "setting": "Staphylococcus aureus [7]", "result": 0.41, "unit": "× MIC"},
      {"measurement": "Activity", "setting": "Staphylococcus aureus [8]", "result": 1.19, "unit": "× MIC"},
      {"measurement": "EC50", "setting": "Staphylococcus aureus [9]", "result": 0.77, "unit": "×MIC"},
      {"measurement": "fold change (FC)", "setting": "Staphylococcus aureus [10]", "result": 4},
      {"measurement": "EC50", "setting": "Staphylococcus aureus [11]", "result": 0.35, "unit": "µg/mL"},
      {"measurement": "IC50", "setting": "MecA [12]", "result": 1900, "unit": "nM"},
      {"measurement": "IC50", "setting": "MecA [13]", "result": 8, "unit": "µM"},
      {"measurement": "log10cfu", "setting": "Staphylococcus aureus [14]", "result": -0.95}
    ]}
  ]
}
